Test results published in ChEMBL document CHEMBL3414488, “When structure-affinity relationships meet structure-kinetics relationships: 3-((Inden-1-yl)amino)-1-isopropyl-cyclopentane-1-carboxamides as CCR2 antagonists” (Eur J Med Chem, 2015).
Active and inactive are the calls of the source. No cut-off for these calls is given here.

Key:
[1] = molecular target: T1, C-C chemokine receptor type 2 (Homo sapiens, UniProt P41597); test: Displacement of [3H]INCB3344 from human CCR2 receptor expressed in human U2OS cell membrane assessed as kinetic rate index at Ki by dual-point competition association assay relative to control; format: cell membranes
Outline: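 U2OS–CCR2 membranes (10 μg) incubated with 1.8 nM [3H]INCB3344 at 25 °C for 50 min (t1) or 240 min (t2). Unlabeled ligand was present at 1-fold its Ki from 125I-CCL2 displacement. KRI = specific binding at t1 divided by specific binding at t2.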
Target sequence in this assay (P41597 whole entry, looked up): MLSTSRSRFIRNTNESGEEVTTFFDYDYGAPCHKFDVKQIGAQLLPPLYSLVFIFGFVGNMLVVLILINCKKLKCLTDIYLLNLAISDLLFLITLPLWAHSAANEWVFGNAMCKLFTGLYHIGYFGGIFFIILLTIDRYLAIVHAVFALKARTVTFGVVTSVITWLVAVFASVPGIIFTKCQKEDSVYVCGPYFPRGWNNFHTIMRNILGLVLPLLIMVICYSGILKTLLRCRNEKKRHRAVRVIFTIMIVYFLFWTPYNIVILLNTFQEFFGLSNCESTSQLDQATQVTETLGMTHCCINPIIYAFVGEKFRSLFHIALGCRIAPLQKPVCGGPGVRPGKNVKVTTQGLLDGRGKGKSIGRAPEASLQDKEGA

[2] = Residence time of the compound
[3] = molecular target: T1, C-C chemokine receptor type 2; test: Displacement of 0.1 nM [125I]CCL2 from human CCR2 expressing human U2OS cell membrane by scintillation spectrometry; format: cell membranes
Outline: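 U2OS–CCR2 membranes (15 μg) incubated 150 min at 37 °C with 0.1 nM 125I-CCL2 with or without competitor. Ki derived from IC50 by Cheng–Prusoff. Mean ± S.E.M. of at least 3 experiments in duplicate.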
Target sequence in this assay (P41597 whole entry): as the sequence (P41597 whole entry, looked up) above

[4] = molecular target: T1, C-C chemokine receptor type 2; test: Antagonist activity at human CCR2 expressing human U2OS cells assessed as inhibition of CCL2-induced G protein activation at 10 uM by [35S]GTPgammaS binding/scintillation spectrometry assay; format: functional, cell-based
Outline: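 Membranes (10 μg) in 50 mM Tris-HCl pH 7.4, 5 mM MgCl2, 100 mM NaCl, 1 mM EDTA, 0.05% BSA, 10 μM GDP, 10 μg saponin; 30 min preincubation with 10 μM antagonist at 25 °C, then 10 nM CCL2 for 30 min, then 0.3 nM [35S]GTPγS for 90 min. Stopped with ice-cold buffer, GF/B filtration, scintillation counting.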
Target sequence in this assay (P41597 whole entry, looked up): as above

[5] = molecular target: T1, C-C chemokine receptor type 2; test: Displacement of 0.1 nM [125I]CCL2 from human CCR2 expressing human U2OS cell membrane by scintillation spectrometry
Target sequence in this assay (P41597 whole entry, looked up): as above

SMILES | Ratio [1] | Residence time [2] | Ki [3] | inhibition [4] | inhibition [5] | Kd [3]
COc1cc2c(cc1Br)C(C)CC2N[C@@H]1CC[C@@](C(=O)N2CCc3ccc(C(F)(F)F)cc3C2)(C(C)C)C1 (stereo not given in full) | 1.5 | 238 min | 13 nM | – | – | –
CC(C)[C@]1(C(=O)N2CCc3ccc(C(F)(F)F)cc3C2)CC[C@@H](NC2CCc3cc(Cl)ccc32)C1 (stereo not given in full) | 1.2 | 100 min | 1.6 nM | – | – | –
Cc1cccc2c1CCC2N[C@@H]1CC[C@@](C(=O)N2CCc3ccc(C(F)(F)F)cc3C2)(C(C)C)C1 (stereo not given in full) | 0.7 | – | 31 nM | – | – | –
CC(C)[C@]1(C(=O)N2CCc3ccc(C(F)(F)F)cc3C2)CC[C@@H](NC2CCc3c(N)cccc32)C1 (stereo not given in full) | 0.7 | – | 4.6 nM | – | – | –
CC(C)[C@]1(C(=O)N2CCc3ccc(C(F)(F)F)cc3C2)CC[C@@H](N[C@@H]2C[C@H](C)c3cc(Br)ccc32)C1 | – | – | 137 nM | – | – | –
CC(C)[C@]1(C(=O)N2CCc3ccc(C(F)(F)F)cc3C2)CC[C@@H](N[C@H]2C[C@@H](C)c3cc(Br)ccc32)C1 | 1.4 | 588 min | 1.7 nM | Active | – | –
CC(C)[C@]1(C(=O)N2CCc3ccc(C(F)(F)F)cc3C2)CC[C@@H](NC2CCc3cc(-c4ccccc4)ccc32)C1 (stereo not given in full) | – | – | – | – | 28% | –
CC(C)[C@]1(C(=O)N2CCc3ccc(C(F)(F)F)cc3C2)CC[C@@H](NC2CCc3c(C#N)cccc32)C1 (stereo not given in full) | 0.6 | – | 15 nM | – | – | –
CC(C)[C@]1(C(=O)N2CCc3ccc(C(F)(F)F)cc3C2)CC[C@@H](NC2CCc3cc(-c4cccc(C#N)c4)ccc32)C1 (stereo not given in full) | 0.7 | – | 55 nM | – | – | –
Cc1ccccc1-c1ccc2c(c1)CCC2N[C@@H]1CC[C@@](C(=O)N2CCc3ccc(C(F)(F)F)cc3C2)(C(C)C)C1 (stereo not given in full) | – | – | – | – | 46% | –
COc1ccc(-c2ccc3c(c2)CCC3N[C@@H]2CC[C@@](C(=O)N3CCc4ccc(C(F)(F)F)cc4C3)(C(C)C)C2)cc1 (stereo not given in full) | 0.9 | – | 75 nM | – | – | –
CC(C)[C@]1(C(=O)N2CCc3ccc(C(F)(F)F)cc3C2)CC[C@@H](NC2CCc3c(O)cccc32)C1 (stereo not given in full) | 0.7 | – | 21 nM | – | – | –
CC(C)[C@]1(C(=O)N2CCc3ccc(C(F)(F)F)cc3C2)CC[C@@H](NC2CCc3ccc(Cl)cc32)C1 (stereo not given in full) | 0.6 | – | 7.9 nM | – | – | –
CC(C)[C@]1(C(=O)N2CCc3ccc(C(F)(F)F)cc3C2)CC[C@@H](NC2CCc3cc(C(F)(F)F)ccc32)C1 (stereo not given in full) | 1.4 | 667 min | 13 nM | Active | – | –
CC(C)[C@]1(C(=O)N2CCc3ccc(C(F)(F)F)cc3C2)CC[C@@H](NC2CCc3cc(I)ccc32)C1 (stereo not given in full) | 1.3 | 103 min | 4.4 nM | – | – | –
CCC1CC(N[C@@H]2CC[C@@](C(=O)N3CCc4ccc(C(F)(F)F)cc4C3)(C(C)C)C2)c2cc(OC)c(Br)cc21 (stereo not given in full) | 1.3 | 179 min | 83 nM | – | – | –
CC1CC(N[C@@H]2CC[C@@](C(=O)N3CCc4ccc(C(F)(F)F)cc4C3)(C(C)C)C2)c2ccccc21 (stereo not given in full) | 0.7 | – | 3.4 nM | – | – | –
COc1cc2c(cc1OC)C(N[C@@H]1CC[C@@](C(=O)N3CCc4ccc(C(F)(F)F)cc4C3)(C(C)C)C1)CC2 (stereo not given in full) | 1 | 63 min | 1.2 nM | – | – | –
Cc1ccc2c(c1)C(N[C@@H]1CC[C@@](C(=O)N3CCc4ccc(C(F)(F)F)cc4C3)(C(C)C)C1)CC2 (stereo not given in full) | 0.6 | – | 23 nM | – | – | –
COc1cc(-c2ccc3c(c2)CCC3N[C@@H]2CC[C@@](C(=O)N3CCc4ccc(C(F)(F)F)cc4C3)(C(C)C)C2)ccn1 (stereo not given in full) | 0.6 | – | 23 nM | – | – | –
CC(C)[C@]1(C(=O)N2CCc3ccc(C(F)(F)F)cc3C2)CC[C@@H](NC2CCc3ccc(C#N)cc32)C1 (stereo not given in full) | 0.6 | – | 13 nM | – | – | –

SMILES | Ratio [1] | Residence time [2] | Ki [3] | inhibition [4] | inhibition [5] | Kd [3]
CC(C)[C@]1(C(=O)N2CCc3ccc(C(F)(F)F)cc3C2)CC[C@@H](N[C@H]2CCc3cc(Br)ccc32)C1 | 0.8 | 15 min | 24 nM | Active | – | –
COc1cc(-c2ccc3c(c2)CCC3N[C@@H]2CC[C@@](C(=O)N3CCc4ccc(C(F)(F)F)cc4C3)(C(C)C)C2)c(F)cn1 (stereo not given in full) | 0.8 | – | 12 nM | – | – | –
COc1cncc(-c2ccc3c(c2)CCC3N[C@@H]2CC[C@@](C(=O)N3CCc4ccc(C(F)(F)F)cc4C3)(C(C)C)C2)c1 (stereo not given in full) | 0.8 | – | 41 nM | – | – | –
CC(C)[C@]1(C(=O)N2CCc3ccc(C(F)(F)F)cc3C2)CC[C@@H](NC2CCc3ccccc32)C1 (stereo not given in full) | 1 | 21 min | 2.2 nM | – | – | –
CC(C)[C@]1(C(=O)N2CCc3ccc(C(F)(F)F)cc3C2)CC[C@@H](NC2CCc3cc(Br)ccc32)C1 (stereo not given in full) | 1.3 | 213 min | 2.3 nM | – | – | –
CC(C)[C@]1(C(=O)N2CCc3ccc(C(F)(F)F)cc3C2)CC[C@@H](NC2CCc3cc(F)ccc32)C1 (stereo not given in full) | 0.9 | 55 min | 4.9 nM | – | – | –
CO[C@@H]1COCC[C@@H]1N[C@@H]1CC[C@@](C(=O)N2CCc3ncc(C(F)(F)F)cc3C2)(C(C)C)C1 [MK-0812] | – | 92 min | 0.55 nM | – | – | 0.48 nM
CC(C)[C@]1(C(=O)NCc2cc(C(F)(F)F)cc(C(F)(F)F)c2)CC[C@@H](NC2CCc3ccccc32)C1 (stereo not given in full) | 0.8 | 9.1 min | – | – | – | –
COc1ccccc1-c1ccc2c(c1)CCC2N[C@@H]1CC[C@@](C(=O)N2CCc3ccc(C(F)(F)F)cc3C2)(C(C)C)C1 (stereo not given in full) | – | – | – | – | 2% | –
CC(C)[C@]1(C(=O)N2CCc3ccc(C(F)(F)F)cc3C2)CC[C@@H](NC2CCc3cc(-c4ccc(C#N)cc4)ccc32)C1 (stereo not given in full) | 0.9 | – | 11 nM | – | – | –
CC(C)[C@]1(C(=O)N2CCc3ccc(C(F)(F)F)cc3C2)CC[C@@H](N[C@@H]2C[C@@H](C)c3cc(Br)ccc32)C1 | – | – | 199 nM | – | – | –
CC(C)[C@]1(C(=O)N2CCc3ccc(C(F)(F)F)cc3C2)CC[C@@H](NC2CCc3cc(-c4cccnc4)ccc32)C1 (stereo not given in full) | 0.7 | – | 10 nM | – | – | –
CCOc1cncc(-c2ccc3c(c2)CCC3N[C@@H]2CC[C@@](C(=O)N3CCc4ccc(C(F)(F)F)cc4C3)(C(C)C)C2)c1 (stereo not given in full) | 0.5 | – | 10 nM | – | – | –
COc1ccc(OC)c2c1CCC2N[C@@H]1CC[C@@](C(=O)N2CCc3ccc(C(F)(F)F)cc3C2)(C(C)C)C1 (stereo not given in full) | 0.8 | – | 49 nM | – | – | –
CC1CC(N[C@@H]2CC[C@@](C(=O)N3CCc4ccc(C(F)(F)F)cc4C3)(C(C)C)C2)c2ccc(Br)cc21 (stereo not given in full) | 1.3 | 345 min | 2 nM | – | – | –
CC(C)[C@]1(C(=O)N2CCc3ccc(C(F)(F)F)cc3C2)CC[C@@H](N[C@@H]2CCc3cc(Br)ccc32)C1 | 1.7 | 714 min | 2.4 nM | Active | – | –
Cc1cccc(-c2ccc3c(c2)CCC3N[C@@H]2CC[C@@](C(=O)N3CCc4ccc(C(F)(F)F)cc4C3)(C(C)C)C2)c1 (stereo not given in full) | – | – | – | – | 24% | –
CC(C)[C@]1(C(=O)N2CCN(c3cc(C(F)(F)F)ccn3)CC2)CC[C@@H](NC2CCc3ccccc32)C1 (stereo not given in full) | 0.5 | 8.3 min | 15 nM | – | – | –
CC(C)[C@]1(C(=O)N2CCc3ccc(C(F)(F)F)cc3C2)CC[C@@H](N[C@H]2C[C@H](C)c3cc(Br)ccc32)C1 | 1.2 | 208 min | 4.6 nM | Active | – | –
COc1cc2c(cc1Br)CCC2N[C@@H]1CC[C@@](C(=O)N2CCc3ccc(C(F)(F)F)cc3C2)(C(C)C)C1 (stereo not given in full) | 1.3 | 323 min | 4.5 nM | – | – | –
COc1cccc(-c2ccc3c(c2)CCC3N[C@@H]2CC[C@@](C(=O)N3CCc4ccc(C(F)(F)F)cc4C3)(C(C)C)C2)c1 (stereo not given in full) | 0.8 | – | 39 nM | – | – | –
